Source: the EternaBench riboswitch data

Test system: MS2 coat protein
Assay: apparent Kd, MS2 coat protein; higher = weaker binding; RNA-MaP array; FMN 200 µM where present
Procedure, shortened: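 Two titrations, one without ligand and one with constant ligand, were run with SNAP-549-labelled MS2 coat protein from 0.7 or 1.5 nM, doubling to 3 µM. The targets were designs transcribed by stalled E. coli RNA polymerase on Illumina sequencing-chip clusters, in 100 mM Tris-HCl pH 7.5, 80 mM KCl, 4 mM MgCl2, BSA, DTT, yeast tRNA and Tween-20. The apparent Kd is the median of filtered per-cluster binding-curve fits, with green signal normalised to red-channel RNA signal and control-cluster median Fmax.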

[1] = designed as: ON switch for flavin mononucleotide, no ligand
[2] = ligand present: flavin mononucleotide, designed as: ON switch for flavin mononucleotide
[3] = designed as: OFF switch for flavin mononucleotide, no ligand
[4] = ligand present: flavin mononucleotide, designed as: OFF switch for flavin mononucleotide

Row | Sequence | apparent Kd [1] [nM] | apparent Kd [2] [nM] | apparent Kd [3] [nM] | apparent Kd [4] [nM]
1 | UCUAGACAUGAGGAUCACCCAUGUCGAUAUGGCGCAGGAUAUCGGUACUCAUAGAGUACGCGAGAAGGGUGACUUC | 343 | 48.4 |  | 
2 | UCUAUGUAAGAGAAGGAGGACUUCAUGAGGAUCACCCAUGUGUUAGUACUUAGGAUAUUUGACAACAUGAGGAUCACCCAUGUC | 65.7 | 61.7 |  | 
3 | UCUCGACAUGAGGAUCACCCAUGUCAGGAUAUUGUGUUUGAGGUUUUUUACCUUUUGGCAAGAAGGGAUGUGUG |  |  | 27.5 | 28.9
4 | UCUCGACAUGAGGAUCACCCAUGUCAGGAUAUUGUGUUUUGGGUUUUUUACCUUUUGGCAAGAAGGGAUGUGUG |  |  | 23 | 22.1
5 | UCUGAUAUUCCCGUGCCUCCAACACAGGAUAUCCGUCACAACAUGAGGAUCACCCAUGUCCGGGAGGAGAAGGGUGUGGAGAGU | 91.3 | 21.5 |  | 
6 | UCUGCAUAGUCAGGAUAUGCAAAAUUUAUUUUCUUCGGAAAAUAAAUAACAUGAGGAUCACCCAUGUAGAAGGGACUGUGCAGA |  |  | 16.9 | 14.7
7 | UCUGGUCGAGGAUAUACAUGAGGAUCACCCAUGUUGAUCAAGCGACUUCGGUCGCAAUGUAGAAGGCGACCAGA |  |  | 627 | 182
8 | UCUUGACAUGAGGAUCACCCAUGUCAGGAUAUAGUAGGACAAAUAAAUAAAAGUUCUACUAGAAGGGACGUGGG |  |  | 20.4 | 26.7
9 | UCUUUAUUUGUGAGGAUAUCGAUAAAAUGGAUUGUCGAGAAGGCACAUGAGGAUCACCCAUGUAUUGAACAGCA |  |  | 59.2 | 212
10 | UGAAACUACGAGAAGGACAUGUGGUCCUUCAGUUACAUGAGGAUCACCCAUGUAGGAUAUCGUAGUUUCAGGAUCGUGAGAUCG |  |  | 34.7 | 10.4
11 | UGAAAUCAUGUAGGAUAUGCAUGGCGAAGCUACGCAGAAGGACAUGAGGAUCACCCAUGUUCUGGCUACCGGAUACGGUGGCAA |  |  | 22 | 105
12 | UGAAUCUAGUAAGGAUAUACACGAGAUACAAGUGUAGAAGGUACUUACAUGAGGAUCACCCAUGUAUACAUGGAUAAUAGAUAU | 291 | 182 |  | 
13 | UGAGCCGGCACUGAGGAUAUUCAUAUUAAAACAUGAGGAUCACCCAUGUAGGCCAGAAGGCCUUGGGAGAAGGCAGGUCGGCUCA | 403 | 20.6 |  | 
14 | UGAGCCUCGUGAGGAUAUACAUGAGGAUCACCCAUGUAAAUGAAAGAUAGCUCGAAACGAGCAAAGUAGAAGGCACGAGGCUCA |  |  | 17.1 | 27.1
15 | UGAGCGACCACAGGAUAUACUCGGGAAGACCAAGUAGAAGGGUGGAAGAGCGUGCAGUGACAUGAGGAUCACCCAUGUGGUUGU | 143 | 97.3 |  | 
16 | UGAGCUUGUGUGAGGAUAUGAGUUCGGAAAUGAGCUUAGAAGGCACAUGAGGAUCACCCAUGUAAGCGAGUUCG |  |  | 72.2 | 74.7
17 | UGAUACAUGAGGAUCUCCCAUGACAUGAGGAUCACCCAUGUGCAGGAUAUACGUGUGAUAAUAUAGUAGAAGGGCAGUCUAUGU |  |  | 189 | 248
18 | UGAUACUAGGGAGGAUAUGGGAAGAUACAUGAGGAUCACCCAUGUUUAAGAAUGCCGAGAGGCAACUAGAAGGCCCUAGUACCU | 538 | 21.3 |  | 
19 | UGAUAGGACAGAGGAUAUACAGAUAGGAUCUACUAUCAAACAGUCCUUACAUGAGGAUCACCCAUGUAGAAGGCUGUCCUAUCU |  |  | 19.8 | 85.8
20 | UGAUAGGACAGAGGAUAUACAGAUAGGAUCUACUAUCCUCCUUAAAUAACAUGAGGAUCACCCAUGUAGAAGGCUGUCCUAUCU |  |  | 26.5 | 182
21 | UGAUAGGACAGAGGAUAUACCGAUAGGAUCUACUAUCGAAGAAUCCUCACAUGAGGAUCACCCAUGUAGAAGGCUGUCCUAUCU |  |  | 41.6 | 678
22 | UGAUAGGACAGAGGAUAUACGUGCUAGAGAUACUAGCAAAAUAUCCUUACAUGAGGAUCACCCAUGUAGAAGGCUGUCCUAUCU |  |  | 20 | 20.2
23 | UGAUAGGACAGAGGAUAUACGUGCUAGAGAUACUAGCAAAAUUUCCUAACAUGAGGAUCACCCAUGUAGAAGGCUGUCCUAUCU |  |  | 6.73 | 14.2
